What was measured:
Rattus norvegicus [1] = assay: Compound was tested for anticonvulsant activity administered by gastric tube in rat by rotarod test; type: functional
Rattus norvegicus [2] = assay: Compound was tested intraperitoneally for anticonvulsant activity against MES-induced seizures in rat by MES test; type: functional; details: ip
Summary of the method: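 Intraperitoneal dosing to rats, MES given at t_max. Corneal electrodes after oxibuprocaine eye drops; abolition of hindleg tonic extensor component as endpoint. 5–8 rats/group; ED50 from logistic equation fit.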

[3] = molecular target: T1, Sodium channel alpha subunits; brain (Types I, II, III) (Rattus norvegicus) (UniProt P04775+P04774+P08104); assay: Percent inhibition of 22Na+ uptake by voltage sensitive sodium channel of rat cortical synaptosomes at 30 uM; type: functional, subcellular
[4] = molecular target: T1, Sodium channel alpha subunits; brain (Types I, II, III) (Rattus norvegicus); assay: Percent inhibition of 22Na+ uptake by voltage sensitive sodium channel of rat cortical synaptosomes at 300 uM; type: functional, subcellular
Rattus norvegicus [5] = assay: t max for anticonvulsant activity was tested in rats intraperitoneally; type: functional, organism-based
Rattus norvegicus [6] = species on record: Rattus norvegicus; assay: Protective index value of the compound, given by gastric tube (TD50/ED50); type: functional, Stomach
Summary of the method: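 Ratio TD50/ED50 from oral (gastric tube) rotarod and MES tests in rats at t_max. Both values come from logistic fits, 5–8 rats/group.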

Rattus norvegicus [7] = assay: t max was for the anticonvulsant effect was tested in rats administered by gastric tube; t max; type: functional, organism-based; details: Stomach
Rattus norvegicus [8] = assay: Protective index value of the compound, given by intraperitoneally (TD50/ED50); type: functional
Summary of the method: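 Ratio TD50/ED50 from intraperitoneal rotarod and MES tests in rats. Both values come from logistic fits, 5–8 rats/group.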

Rattus norvegicus [9] = species on record: Rattus norvegicus; assay: Compound was tested for anticonvulsant activity against MES-induced seizures in rat; design: concentration or dose not given beside the values
Rattus norvegicus [10] = assay: Compound was tested intraperitoneally for anticonvulsant activity by rotarod test; type: functional; details: ip
Summary of the method: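 Rats trained to stay 3 min on a 5-cm rod rotating at 6 rpm. Next day, compound ip in DMSO (2 mL/kg), placed on rod 15 min later at 6 rpm. Deficit = failure to hold equilibrium 1 min in each of three trials. 5–8 rats/group; TD50 from logistic fit.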

[11] = molecular target: Sodium channel alpha subunits; brain (Types I, II, III) (Rattus norvegicus, UniProt P04775+P04774+P08104); assay: Displacement of [3H]BTX from voltage-gated sodium channel of rat cortical synaptosomes; type: subcellular
[12] = molecular target: T1, Sodium channel alpha subunits; brain (Types I, II, III) (Rattus norvegicus); assay: Percent inhibition of 22Na+ uptake by voltage sensitive sodium channel of rat cortical synaptosomes at 100 uM; type: functional, subcellular
Rattus norvegicus [13] = assay: Compound was tested for anticonvulsant activity administered by gastric tube in rat by MES test; type: functional
Summary of the method: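 Rats, oral by gastric tube, tested at t_max. Rats were pre-screened in a first MES session through corneal electrodes after oxibuprocaine eye drops, and only typical tonic–clonic convulsers were kept. Next day, compound or vehicle, then MES sessions 2 or 4 h and 6, 8 or 12 h post-dose. Endpoint was abolition of hindleg tonic extension. 5–8 rats/group; ED50 from logistic fit.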

[14] = molecular target: T1, Sodium channel alpha subunits; brain (Types I, II, III) (Rattus norvegicus); details: 300 uM

T1 sequence (P04775 whole entry, looked up, other chains not shown): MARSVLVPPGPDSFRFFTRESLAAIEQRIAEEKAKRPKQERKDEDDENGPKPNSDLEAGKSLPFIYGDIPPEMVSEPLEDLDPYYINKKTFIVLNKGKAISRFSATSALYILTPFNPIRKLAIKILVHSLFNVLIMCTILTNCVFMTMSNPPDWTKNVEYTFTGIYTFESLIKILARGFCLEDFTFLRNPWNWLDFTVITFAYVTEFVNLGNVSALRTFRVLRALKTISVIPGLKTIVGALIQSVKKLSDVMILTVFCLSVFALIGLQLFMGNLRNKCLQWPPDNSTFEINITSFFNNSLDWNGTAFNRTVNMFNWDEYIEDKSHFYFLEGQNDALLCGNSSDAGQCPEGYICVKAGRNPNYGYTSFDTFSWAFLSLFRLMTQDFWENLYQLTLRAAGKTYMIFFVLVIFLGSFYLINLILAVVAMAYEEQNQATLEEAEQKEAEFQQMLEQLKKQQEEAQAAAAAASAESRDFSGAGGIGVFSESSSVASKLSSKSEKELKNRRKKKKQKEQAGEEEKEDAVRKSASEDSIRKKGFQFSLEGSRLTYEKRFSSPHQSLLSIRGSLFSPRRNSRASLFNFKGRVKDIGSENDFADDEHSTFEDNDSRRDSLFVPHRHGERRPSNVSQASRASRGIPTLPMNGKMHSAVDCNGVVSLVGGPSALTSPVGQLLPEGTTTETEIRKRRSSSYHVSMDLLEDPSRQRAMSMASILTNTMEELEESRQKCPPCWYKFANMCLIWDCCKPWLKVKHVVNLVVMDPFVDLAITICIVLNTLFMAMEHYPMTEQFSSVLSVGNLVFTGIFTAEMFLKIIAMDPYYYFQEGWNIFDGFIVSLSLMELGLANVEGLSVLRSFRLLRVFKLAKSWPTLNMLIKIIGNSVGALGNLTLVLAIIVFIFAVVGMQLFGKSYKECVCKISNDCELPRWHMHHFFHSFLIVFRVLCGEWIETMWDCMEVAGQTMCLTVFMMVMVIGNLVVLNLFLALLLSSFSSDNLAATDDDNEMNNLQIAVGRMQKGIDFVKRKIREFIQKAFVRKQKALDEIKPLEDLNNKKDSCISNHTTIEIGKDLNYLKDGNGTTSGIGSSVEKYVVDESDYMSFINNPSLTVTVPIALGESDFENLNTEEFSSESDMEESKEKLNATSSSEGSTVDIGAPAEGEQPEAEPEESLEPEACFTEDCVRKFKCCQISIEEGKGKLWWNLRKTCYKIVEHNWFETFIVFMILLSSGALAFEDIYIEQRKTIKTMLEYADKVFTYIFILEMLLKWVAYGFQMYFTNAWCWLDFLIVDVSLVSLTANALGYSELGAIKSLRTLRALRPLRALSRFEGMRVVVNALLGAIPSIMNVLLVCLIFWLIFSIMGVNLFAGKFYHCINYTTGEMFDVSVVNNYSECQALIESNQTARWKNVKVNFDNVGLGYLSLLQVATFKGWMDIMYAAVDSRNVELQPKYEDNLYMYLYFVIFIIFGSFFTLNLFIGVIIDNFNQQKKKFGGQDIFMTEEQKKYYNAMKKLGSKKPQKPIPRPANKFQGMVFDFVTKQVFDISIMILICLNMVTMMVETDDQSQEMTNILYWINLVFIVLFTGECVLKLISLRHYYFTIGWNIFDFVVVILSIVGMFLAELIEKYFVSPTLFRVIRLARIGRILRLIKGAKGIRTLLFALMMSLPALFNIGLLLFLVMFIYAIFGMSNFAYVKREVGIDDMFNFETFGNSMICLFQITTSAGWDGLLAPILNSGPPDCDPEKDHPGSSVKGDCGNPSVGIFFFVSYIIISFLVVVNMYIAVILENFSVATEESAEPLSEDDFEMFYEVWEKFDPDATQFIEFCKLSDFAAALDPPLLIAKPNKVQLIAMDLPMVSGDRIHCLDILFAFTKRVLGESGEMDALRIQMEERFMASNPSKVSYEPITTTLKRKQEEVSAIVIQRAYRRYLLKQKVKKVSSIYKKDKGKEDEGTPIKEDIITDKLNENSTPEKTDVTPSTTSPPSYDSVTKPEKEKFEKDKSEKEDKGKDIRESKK
T1 sequence (P08104 whole entry, looked up, other chains not shown): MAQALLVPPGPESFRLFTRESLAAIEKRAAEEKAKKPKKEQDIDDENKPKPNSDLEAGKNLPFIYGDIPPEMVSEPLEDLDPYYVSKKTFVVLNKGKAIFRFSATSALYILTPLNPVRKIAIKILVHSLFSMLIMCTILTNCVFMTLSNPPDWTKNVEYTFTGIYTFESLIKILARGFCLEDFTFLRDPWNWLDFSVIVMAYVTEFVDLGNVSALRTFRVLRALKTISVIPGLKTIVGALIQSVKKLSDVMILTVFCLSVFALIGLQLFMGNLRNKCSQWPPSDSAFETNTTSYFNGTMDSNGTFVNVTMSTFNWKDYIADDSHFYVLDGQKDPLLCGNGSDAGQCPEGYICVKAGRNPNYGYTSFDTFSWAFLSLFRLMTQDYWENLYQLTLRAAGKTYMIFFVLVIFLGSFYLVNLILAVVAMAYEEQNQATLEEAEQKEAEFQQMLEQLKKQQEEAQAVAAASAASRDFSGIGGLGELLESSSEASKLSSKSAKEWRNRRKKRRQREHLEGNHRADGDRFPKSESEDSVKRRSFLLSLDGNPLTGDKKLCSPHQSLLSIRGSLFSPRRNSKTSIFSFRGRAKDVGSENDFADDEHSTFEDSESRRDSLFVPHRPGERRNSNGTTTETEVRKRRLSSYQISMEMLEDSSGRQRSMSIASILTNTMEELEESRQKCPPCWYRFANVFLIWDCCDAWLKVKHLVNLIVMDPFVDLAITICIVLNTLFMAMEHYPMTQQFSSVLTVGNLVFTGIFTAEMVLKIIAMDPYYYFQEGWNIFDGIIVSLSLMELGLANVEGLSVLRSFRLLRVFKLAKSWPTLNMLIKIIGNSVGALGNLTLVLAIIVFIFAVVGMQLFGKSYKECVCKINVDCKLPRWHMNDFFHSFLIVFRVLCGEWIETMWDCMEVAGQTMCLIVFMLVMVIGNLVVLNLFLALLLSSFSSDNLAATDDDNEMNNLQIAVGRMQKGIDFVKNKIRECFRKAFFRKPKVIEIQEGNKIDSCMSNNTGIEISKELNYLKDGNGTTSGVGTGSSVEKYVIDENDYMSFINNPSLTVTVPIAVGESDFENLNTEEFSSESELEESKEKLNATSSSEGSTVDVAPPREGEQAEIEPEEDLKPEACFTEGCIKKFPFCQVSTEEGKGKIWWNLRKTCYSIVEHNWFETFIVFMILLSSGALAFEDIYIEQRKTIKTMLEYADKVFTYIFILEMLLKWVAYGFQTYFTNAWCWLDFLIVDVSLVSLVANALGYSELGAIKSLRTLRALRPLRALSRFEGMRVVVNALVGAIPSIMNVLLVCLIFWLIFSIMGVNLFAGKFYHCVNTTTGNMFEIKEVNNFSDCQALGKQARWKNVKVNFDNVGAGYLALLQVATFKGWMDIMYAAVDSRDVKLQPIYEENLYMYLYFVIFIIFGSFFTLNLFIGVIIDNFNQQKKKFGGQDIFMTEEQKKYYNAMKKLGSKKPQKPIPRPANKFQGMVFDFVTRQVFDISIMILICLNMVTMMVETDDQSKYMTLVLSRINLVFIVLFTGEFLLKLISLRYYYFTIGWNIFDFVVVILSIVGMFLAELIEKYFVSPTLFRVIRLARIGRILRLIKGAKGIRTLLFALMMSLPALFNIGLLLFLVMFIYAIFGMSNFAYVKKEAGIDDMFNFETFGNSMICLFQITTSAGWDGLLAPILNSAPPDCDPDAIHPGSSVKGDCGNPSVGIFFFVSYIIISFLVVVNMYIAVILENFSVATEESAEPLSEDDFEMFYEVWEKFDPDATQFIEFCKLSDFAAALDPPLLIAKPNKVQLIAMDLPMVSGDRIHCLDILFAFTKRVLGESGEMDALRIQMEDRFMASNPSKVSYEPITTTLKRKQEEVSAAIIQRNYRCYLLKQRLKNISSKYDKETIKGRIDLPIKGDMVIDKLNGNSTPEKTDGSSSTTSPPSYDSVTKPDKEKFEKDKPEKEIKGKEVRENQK

| Structure (SMILES) | ED50 (Rattus norvegicus [2]) [mg/kg] | Tmax (Rattus norvegicus [5]) [min] | Protection (Rattus norvegicus [9]) [%] | TD50 (Rattus norvegicus [10]) [mg/kg] | further results |
| --- | --- | --- | --- | --- | --- |
| CC(=O)O[C@@H]1Cc2ccccc2N(C(N)=O)c2ccccc21 | 18 | 60 | 5.9 | 135 | TD50 (Rattus norvegicus [1]): > 1000 mg/kg; inhibition [3]: 17.9%; inhibition [4]: 73.2%; Protective index (Rattus norvegicus [6]): >91.7; Tmax (Rattus norvegicus [7]): 480 min; Protective index (Rattus norvegicus [8]): 7.5; IC50 [11]: 113 µM; inhibition [12]: 57.7%; ED50 (Rattus norvegicus [13]): 10.9 mg/kg |
| COc1ccc(CC(=O)OC2Cc3ccccc3N(C(N)=O)c3ccccc32)cc1 (centres undefined) | – | – | 8.1 | – | – |
| NC(=O)N1c2ccccc2CC(OC(=O)Cc2ccc([N+](=O)[O-])cc2)c2ccccc21 (centres undefined) | – | – | 13.8 | – | – |
| NC(=O)N1c2ccccc2CC(OC=O)c2ccccc21 (centres undefined) | – | – | 32.1 | – | – |
| NC(=O)N1c2ccccc2CC(O)c2ccccc21 (centres undefined) [LICARBAZEPINE] | 14.6 | 15 | – | 89.3 | – |
| CCOC(=O)OC1Cc2ccccc2N(C(N)=O)c2ccccc21 (centres undefined) | – | – | 18.3 | – | – |
| CCCC(CC)C(=O)OC1Cc2ccccc2N(C(N)=O)c2ccccc21 (centres undefined) | – | – | -12.8 | – | – |
| CC(=O)O[C@H]1Cc2ccccc2N(C(N)=O)c2ccccc21 [ESLICARBAZEPINE ACETATE] | 6.3 | 15 | 100 | 78.6 | TD50 (Rattus norvegicus [1]): 359 mg/kg; inhibition [3]: 52.6%; inhibition [4]: 95.6%; Protective index (Rattus norvegicus [6]): 76.3; Tmax (Rattus norvegicus [7]): 120 min; Protective index (Rattus norvegicus [8]): 12.5; IC50 [11]: 138 µM; inhibition [12]: 73.4%; ED50 (Rattus norvegicus [13]): 4.7 mg/kg |
| CC(Cl)C(=O)OC1Cc2ccccc2N(C(N)=O)c2ccccc21 (centres undefined) | – | – | 3.9 | – | – |
| NC(=O)N1c2ccccc2CC(OC(=O)c2cccnc2)c2ccccc21 (centres undefined) | – | – | 32.8 | – | – |
| NC(=O)N1c2ccccc2CC(OC(=O)CBr)c2ccccc21 (centres undefined) | – | – | 15.1 | – | – |
| CCCC(=O)OC1Cc2ccccc2N(C(N)=O)c2ccccc21 (centres undefined) | – | – | 34.2 | – | – |
| CCC(=O)OC1Cc2ccccc2N(C(N)=O)c2ccccc21 (centres undefined) | – | – | 40.6 | – | – |
| NC(=O)N1c2ccccc2CC(OC(=O)c2ccccc2)c2ccccc21 (centres undefined) | – | – | 17.2 | – | – |
| CC(=O)OC1Cc2ccccc2N(C(N)=O)c2ccccc21 (centres undefined) | 13.1 | 5 | 54.4 | 130 | TD50 (Rattus norvegicus [1]): 428 mg/kg; inhibition [3]: 42.2%; inhibition [4]: 82.1%; Protective index (Rattus norvegicus [6]): 31.7; Tmax (Rattus norvegicus [7]): 120 min; Protective index (Rattus norvegicus [8]): 9.9; IC50 [11]: 141 µM; inhibition [12]: 61.8%; ED50 (Rattus norvegicus [13]): 13.5 mg/kg |
| CC(=O)Oc1ccccc1C(=O)OC1Cc2ccccc2N(C(N)=O)c2ccccc21 (centres undefined) | – | – | 10.2 | – | – |
| NC(=O)N1c2ccccc2CC(=O)c2ccccc21 [OXCARBAZEPINE] | 6.1 | 5 | – | 40.1 | TD50 (Rattus norvegicus [1]): > 1000 mg/kg; inhibition [14]: 76.2%; inhibition [3]: 31.2%; Tmax (Rattus norvegicus [7]): 120 min; IC50 [11]: 161 µM; inhibition [12]: 50.2%; ED50 (Rattus norvegicus [13]): 10 mg/kg |
| CC(C)(C)C(=O)OC1Cc2ccccc2N(C(N)=O)c2ccccc21 (centres undefined) | – | – | 6.5 | – | – |
| NC(=O)N1c2ccccc2C=Cc2ccccc21 [CARBAMAZEPINE] | 3.4 | 15 | – | 27.4 | TD50 (Rattus norvegicus [1]): 251 mg/kg; inhibition [3]: 22.6%; inhibition [4]: 64.8%; Tmax (Rattus norvegicus [7]): 120 min; IC50 [11]: 210 µM; inhibition [12]: 44.3%; ED50 (Rattus norvegicus [13]): 5.4 mg/kg |
| NC(=O)N1c2ccccc2C[C@H](O)c2ccccc21 [ESLICARBAZEPINE] | 17.1 | 30 | – | 96.6 | – |
| CCCC(CCC)C(=O)OC1Cc2ccccc2N(C(N)=O)c2ccccc21 (centres undefined) | – | – | 0.2 | – | – |
| NC(=O)N1c2ccccc2C[C@@H](O)c2ccccc21 | 17.9 | 30 | – | 97.4 | – |
| NC(=O)N1c2ccccc2CC(OC(=O)CCl)c2ccccc21 (centres undefined) | – | – | 0.5 | – | – |
| CCCCCCCCCCCCCCCCCC(=O)OC1Cc2ccccc2N(C(N)=O)c2ccccc21 (centres undefined) | – | – | 0.8 | – | – |

From ChEMBL document CHEMBL1132296, “Anticonvulsant and sodium channel-blocking properties of novel 10,11-dihydro-5H-dibenz[b,f]azepine-5-carboxamide derivatives” (J Med Chem, 1999)
